# Experimental data taken from PubChem BioAssay AID602209 (Southern Research Specialized Biocontainment Screening …, 2012).
# Active and inactive are the calls of the source.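 The calls were made as follows: active = inhibition of 30% or more at any tested concentration; inactive = the rest.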
# Target: M17 leucyl aminopeptidase (Plasmodium falciparum 3D7)
# Assay: Inhibition of P. falciparum M17 aminopeptidase – biochemical, QFRET, set 2, counter-screen for PfM1AAP inhibitor project, dose response (AID 602209)
# Conditions: recombinant PfM17LAP, H-Leu-NHMec fluorogenic cleavage
# Outline: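 assay system = recombinant Plasmodium falciparum M17 leucine aminopeptidase enzyme | input = enzyme 5 µg/mL | medium = Tris-HCl pH 7.5 plus CoCl2 | compound = 100–0.2 µM, 2-fold dilutions | schedule = reaction 90 min, room temperature | measured by = NHMec fluorescence | read-out basis = % inhibition and IC50 via 4-parameter fit | control set = no-enzyme background wells | repeats = triplicate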
inhibition (at 100 µM (top of the series)),IC50 [µM],Structure (SMILES),also measured
inactive,,CC[C@H](C)[C@H](NC(=O)c1ccc(C(C)(C)C)cc1)C(=O)NCc1ccc(Cl)cc1,
,,CC[C@H](C)[C@H](NC(=O)c1ccc(C(C)(C)C)cc1)C(=O)NCc1ccc2c(c1)OCO2,inhibition (at 1.56 µM (top of the series)): inactive
inactive,,CC[C@H](C)[C@H](NS(=O)(=O)c1ccc(Br)s1)C(=O)NCc1ccc(Cl)cc1,
,3.52,O=C(NCc1ccccc1)C1CCN(S(=O)(=O)c2ccc(Br)s2)CC1,
,8.81,O=C(NCc1ccc(F)cc1)C1CCN(S(=O)(=O)c2ccc(Br)s2)CC1,
,3.57,O=C(NCc1ccc2c(c1)OCO2)C1CCN(S(=O)(=O)c2ccc(Br)s2)CC1,
inactive,,CC[C@H](C)[C@H](NS(=O)(=O)c1ccc(Br)s1)C(=O)NCc1ccc2c(c1)OCO2,
,38.9,O=C(NCc1ccc(Cl)cc1)C1CCN(S(=O)(=O)c2ccc(Br)s2)CC1,
